pIC50: −log10 of the molar value. Where a SMILES comes first, the peptide text is derived from it. [ ]: non-standard residue; d: D form. The star is where a group is joined. Adenosine(5'-uronoyl) = Nc1ncnc2c1ncn2[C@@H]1O[C@H](C(=O)*)[C@@H](O)[C@H]1O; Ahx = NCCCCCC(=O)O
Experiments:
[1] = biological target: T1, cAMP-dependent protein kinase catalytic subunit alpha (Homo sapiens, UniProt P17612); assay: Inhibition of PKA catalytic subunit alpha using 100 uM ATP and 30 uM TAMRA-kemptide substrate by fluorometric TLC assay
[2] = biological target: RAC-gamma serine/threonine-protein kinase (Homo sapiens, UniProt Q9Y243); assay: Inhibition of PKBgamma using 100 uM ATP and 30 uM TAMRA-kemptide substrate by fluorometric TLC assay
[3] = biological target: 5'-AMP-activated protein kinase catalytic subunit alpha-1 (Homo sapiens) (UniProt Q13131); assay: Inhibition of AMPKalpha1 at 100 nM relative to control
In short: (§1)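 Activity is expressed as percent inhibition versus control incubations lacking inhibitor. Values are means of duplicate determinations.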

[4] = biological target: 5'-AMP-activated protein kinase subunit beta-1 (Homo sapiens) (UniProt Q9Y478); assay: Inhibition of AMPKbeta1 at 100 nM relative to control; in short: as §1
[5] = biological target: 5'-AMP-activated protein kinase subunit gamma-1 (Homo sapiens) (UniProt P54619); assay: Inhibition of AMPKgamma1 at 100 nM relative to control; in short: as §1
[6] = biological target: Aurora kinase A (Homo sapiens) (UniProt O14965); assay: Inhibition of Aurora A at 100 nM relative to control; in short: as §1
[7] = biological target: Calcium/calmodulin-dependent protein kinase type 1D (Homo sapiens) (UniProt Q8IU85); assay: Inhibition of CaMK1delta at 100 nM relative to control; in short: as §1
[8] = biological target: Calcium/calmodulin-dependent protein kinase type II subunit alpha (Homo sapiens) (UniProt Q9UQM7); assay: Inhibition of CaMK2alpha at 100 nM relative to control; in short: as §1
[9] = biological target: Calcium/calmodulin-dependent protein kinase type II subunit beta (Homo sapiens) (UniProt Q13554); assay: Inhibition of CaMK2beta at 100 nM relative to control; in short: as §1
[10] = biological target: CDK2/Cyclin A1 (Homo sapiens) (UniProt P24941+P78396); assay: Inhibition of Cdk2/cyclin A at 100 nM relative to control; type: protein-complex assay; in short: as §1
[11] = biological target: Serine/threonine-protein kinase Chk1 (Homo sapiens) (UniProt O14757); assay: Inhibition of CHK1 at 100 nM relative to control; in short: as §1
[12] = biological target: Serine/threonine-protein kinase Chk2 (Homo sapiens) (UniProt O96017); assay: Inhibition of CHK2 at 100 nM relative to control; in short: as §1
[13] = biological target: Death-associated protein kinase 3 (Homo sapiens) (UniProt O43293); assay: Inhibition of DAPK3 at 100 nM relative to control; in short: as §1
[14] = biological target: Glycogen synthase kinase-3 alpha (Homo sapiens) (UniProt P49840); assay: Inhibition of GSK3alpha at 100 nM relative to control; in short: as §1
[15] = biological target: Glycogen synthase kinase-3 beta (Homo sapiens) (UniProt P49841); assay: Inhibition of GSK3-beta at 100 nM relative to control; in short: as §1
[16] = biological target: Maternal embryonic leucine zipper kinase (Homo sapiens) (UniProt Q14680); assay: Inhibition of MELK at 100 nM relative to control; in short: as §1
[17] = biological target: Ribosomal protein S6 kinase beta-1 (Homo sapiens) (UniProt P23443); assay: Inhibition of p70S6K at 100 nM relative to control; in short: as §1
[18] = biological target: Serine/threonine-protein kinase PAK 3 (Homo sapiens) (UniProt O75914); assay: Inhibition of PAK3 at 100 nM relative to control; in short: as §1
[19] = biological target: Serine/threonine-protein kinase pim-1 (Homo sapiens) (UniProt P11309); assay: Inhibition of PIM1 at 100 nM relative to control; in short: as §1
[20] = biological target: Serine/threonine-protein kinase pim-2 (Homo sapiens) (UniProt Q9P1W9); assay: Inhibition of PIM2 at 100 nM relative to control; in short: as §1
[21] = biological target: RAC-alpha serine/threonine-protein kinase (Homo sapiens) (UniProt P31749); assay: Inhibition of AKT1 at 100 nM relative to control; in short: as §1
[22] = biological target: RAC-beta serine/threonine-protein kinase (Homo sapiens) (UniProt P31751); assay: Inhibition of AKT2 at 100 nM relative to control; in short: as §1
[23] = biological target: Protein kinase C alpha type (Homo sapiens) (UniProt P17252); assay: Inhibition of PKCalpha at 100 nM relative to control; in short: as §1
[24] = biological target: Protein kinase C beta type (Homo sapiens) (UniProt P05771); assay: Inhibition of PKCbeta1 at 100 nM relative to control; in short: as §1
[25] = biological target: Protein kinase C beta type (Homo sapiens) (UniProt P05771); assay: Inhibition of PKCbeta2 at 100 nM relative to control; in short: as §1
[26] = biological target: Protein kinase C delta type (Homo sapiens) (UniProt Q05655); assay: Inhibition of PKCdelta at 100 nM relative to control; in short: as §1
[27] = biological target: Protein kinase C epsilon type (Homo sapiens) (UniProt Q02156); assay: Inhibition of PKCepsilon at 100 nM relative to control; in short: as §1
[28] = biological target: Protein kinase C gamma type (Homo sapiens) (UniProt P05129); assay: Inhibition of PKCgamma at 100 nM relative to control; in short: as §1
[29] = biological target: Protein kinase C eta type (Homo sapiens) (UniProt P24723); assay: Inhibition of PKCeta at 100 nM relative to control; in short: as §1
[30] = biological target: Protein kinase C iota type (Homo sapiens) (UniProt P41743); assay: Inhibition of PKCiota at 100 nM relative to control; in short: as §1
[31] = biological target: Protein kinase C zeta type (Homo sapiens) (UniProt Q05513); assay: Inhibition of PKCzeta at 100 nM relative to control; in short: as §1
[32] = biological target: Serine/threonine-protein kinase D2 (Homo sapiens) (UniProt Q9BZL6); assay: Inhibition of PKD2 at 100 nM relative to control; in short: as §1
[33] = biological target: cGMP-dependent protein kinase 1 (Homo sapiens) (UniProt Q13976); assay: Inhibition of PKG1 at 100 nM relative to control; in short: as §1
[34] = biological target: cGMP-dependent protein kinase 2 (Homo sapiens) (UniProt Q13237); assay: Inhibition of PKG2 at 100 nM relative to control; in short: as §1
[35] = biological target: Rho-associated protein kinase 1 (Homo sapiens) (UniProt Q13464); assay: Inhibition of ROCK1 at 100 nM relative to control; in short: as §1
[36] = biological target: Ribosomal protein S6 kinase alpha-2 (Homo sapiens) (UniProt Q15349); assay: Inhibition of RSK3 at 100 nM relative to control; in short: as §1
[37] = biological target: Serine/threonine-protein kinase Sgk1 (Homo sapiens) (UniProt O00141); assay: Inhibition of SGK1 at 100 nM relative to control; in short: as §1
[38] = biological target: Serine/threonine-protein kinase Sgk2 (Homo sapiens) (UniProt Q9HBY8); assay: Inhibition of SGK2 at 100 nM relative to control; in short: as §1
[39] = biological target: Proto-oncogene tyrosine-protein kinase Src (Homo sapiens) (UniProt P12931); assay: Inhibition of SRC at 100 nM relative to control; in short: as §1
[40] = biological target: T1, cAMP-dependent protein kinase catalytic subunit alpha; details: 100 nM
[41] = biological target: Rho-associated protein kinase 2 (Homo sapiens) (UniProt O75116); details: 100 nM
[42] = biological target: Ribosomal protein S6 kinase alpha-3 (Homo sapiens) (UniProt P51812); details: 100 nM
Chain of Ribosomal protein S6 kinase alpha-3 (Homo sapiens) (P51812 whole entry): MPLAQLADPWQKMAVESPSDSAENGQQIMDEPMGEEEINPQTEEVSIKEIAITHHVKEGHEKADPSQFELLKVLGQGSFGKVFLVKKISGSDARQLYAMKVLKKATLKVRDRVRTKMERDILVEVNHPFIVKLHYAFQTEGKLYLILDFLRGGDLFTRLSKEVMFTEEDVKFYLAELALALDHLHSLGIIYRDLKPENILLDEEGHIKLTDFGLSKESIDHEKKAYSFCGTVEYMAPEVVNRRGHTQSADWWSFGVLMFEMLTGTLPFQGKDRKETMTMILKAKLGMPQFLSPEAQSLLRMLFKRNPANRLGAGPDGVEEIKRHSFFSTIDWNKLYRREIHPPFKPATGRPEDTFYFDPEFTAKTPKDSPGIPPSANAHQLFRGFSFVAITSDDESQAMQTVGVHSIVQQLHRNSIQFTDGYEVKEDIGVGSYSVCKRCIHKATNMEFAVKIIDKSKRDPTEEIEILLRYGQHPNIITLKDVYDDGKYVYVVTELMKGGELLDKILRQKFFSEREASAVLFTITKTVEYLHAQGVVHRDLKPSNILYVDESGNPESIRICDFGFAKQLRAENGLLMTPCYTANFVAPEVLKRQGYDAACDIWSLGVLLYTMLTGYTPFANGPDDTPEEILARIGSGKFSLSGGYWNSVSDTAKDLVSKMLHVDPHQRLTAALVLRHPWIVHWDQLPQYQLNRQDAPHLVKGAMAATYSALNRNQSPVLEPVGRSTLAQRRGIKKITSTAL

Chain of Protein kinase C beta type (Homo sapiens) (P05771 2-671 limits assumed): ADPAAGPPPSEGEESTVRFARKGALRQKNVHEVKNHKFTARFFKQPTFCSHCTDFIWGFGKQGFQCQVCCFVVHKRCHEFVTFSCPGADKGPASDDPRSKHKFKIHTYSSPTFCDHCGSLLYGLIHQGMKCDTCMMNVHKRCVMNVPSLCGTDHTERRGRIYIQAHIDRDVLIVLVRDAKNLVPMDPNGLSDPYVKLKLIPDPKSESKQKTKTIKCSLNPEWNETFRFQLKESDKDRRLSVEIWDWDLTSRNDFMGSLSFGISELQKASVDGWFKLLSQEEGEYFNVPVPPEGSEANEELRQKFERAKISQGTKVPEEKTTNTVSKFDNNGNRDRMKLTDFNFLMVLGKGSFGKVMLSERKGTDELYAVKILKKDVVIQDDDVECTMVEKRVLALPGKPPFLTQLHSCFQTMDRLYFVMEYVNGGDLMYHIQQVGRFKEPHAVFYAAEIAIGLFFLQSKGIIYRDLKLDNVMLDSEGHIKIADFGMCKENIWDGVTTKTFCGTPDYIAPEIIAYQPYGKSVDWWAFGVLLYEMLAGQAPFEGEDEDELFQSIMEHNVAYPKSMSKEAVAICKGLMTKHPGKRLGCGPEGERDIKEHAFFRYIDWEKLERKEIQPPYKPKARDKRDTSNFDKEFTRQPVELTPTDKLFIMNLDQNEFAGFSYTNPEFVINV
Chain of Protein kinase C zeta type (Homo sapiens) (Q05513 whole entry): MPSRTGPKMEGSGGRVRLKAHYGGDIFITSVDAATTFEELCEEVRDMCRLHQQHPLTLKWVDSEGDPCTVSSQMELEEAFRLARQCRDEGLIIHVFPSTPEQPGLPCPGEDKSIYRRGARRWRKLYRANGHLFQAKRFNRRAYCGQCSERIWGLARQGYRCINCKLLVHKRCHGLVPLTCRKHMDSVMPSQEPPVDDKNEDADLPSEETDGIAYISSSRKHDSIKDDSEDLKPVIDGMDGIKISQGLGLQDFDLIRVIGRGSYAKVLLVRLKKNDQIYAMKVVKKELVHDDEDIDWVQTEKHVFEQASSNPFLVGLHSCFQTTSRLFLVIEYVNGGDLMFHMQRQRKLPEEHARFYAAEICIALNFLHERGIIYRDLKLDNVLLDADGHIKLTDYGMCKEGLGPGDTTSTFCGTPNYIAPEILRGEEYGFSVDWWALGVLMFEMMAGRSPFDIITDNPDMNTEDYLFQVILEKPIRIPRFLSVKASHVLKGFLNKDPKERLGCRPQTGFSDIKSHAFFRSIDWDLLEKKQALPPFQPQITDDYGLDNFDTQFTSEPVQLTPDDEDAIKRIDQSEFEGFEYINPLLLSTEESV
Chain of Serine/threonine-protein kinase PAK 3 (Homo sapiens) (O75914 whole entry, looked up): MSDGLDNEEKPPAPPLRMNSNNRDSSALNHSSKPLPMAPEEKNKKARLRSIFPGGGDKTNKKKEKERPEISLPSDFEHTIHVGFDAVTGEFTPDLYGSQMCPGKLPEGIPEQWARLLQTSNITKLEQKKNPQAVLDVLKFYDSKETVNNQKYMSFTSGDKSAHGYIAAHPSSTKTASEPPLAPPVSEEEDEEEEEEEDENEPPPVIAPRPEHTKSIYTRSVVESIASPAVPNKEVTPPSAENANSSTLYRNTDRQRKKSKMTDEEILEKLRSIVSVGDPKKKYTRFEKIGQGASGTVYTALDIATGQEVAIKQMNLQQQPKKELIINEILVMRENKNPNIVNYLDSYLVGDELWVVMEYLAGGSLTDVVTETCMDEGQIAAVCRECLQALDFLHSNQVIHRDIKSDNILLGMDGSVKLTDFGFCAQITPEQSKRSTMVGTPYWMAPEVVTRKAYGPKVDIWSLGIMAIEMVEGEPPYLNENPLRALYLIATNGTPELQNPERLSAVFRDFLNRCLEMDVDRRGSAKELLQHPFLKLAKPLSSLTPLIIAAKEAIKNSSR
Chain of Calcium/calmodulin-dependent protein kinase type II subunit alpha (Homo sapiens) (Q9UQM7 whole entry): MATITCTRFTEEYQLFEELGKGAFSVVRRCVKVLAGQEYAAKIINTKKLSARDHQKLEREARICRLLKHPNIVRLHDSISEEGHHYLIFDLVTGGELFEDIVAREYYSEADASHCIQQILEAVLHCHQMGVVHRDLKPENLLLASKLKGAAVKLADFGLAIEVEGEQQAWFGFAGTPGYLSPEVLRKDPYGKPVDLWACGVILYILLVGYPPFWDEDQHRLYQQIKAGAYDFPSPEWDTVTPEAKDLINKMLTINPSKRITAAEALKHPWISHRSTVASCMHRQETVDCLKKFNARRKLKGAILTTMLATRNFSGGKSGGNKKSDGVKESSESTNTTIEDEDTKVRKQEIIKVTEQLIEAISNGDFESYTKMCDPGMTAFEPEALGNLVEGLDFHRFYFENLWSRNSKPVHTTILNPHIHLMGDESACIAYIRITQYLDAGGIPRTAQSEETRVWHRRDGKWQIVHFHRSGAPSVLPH
Chain of Serine/threonine-protein kinase pim-1 (Homo sapiens) (P11309 whole entry, looked up): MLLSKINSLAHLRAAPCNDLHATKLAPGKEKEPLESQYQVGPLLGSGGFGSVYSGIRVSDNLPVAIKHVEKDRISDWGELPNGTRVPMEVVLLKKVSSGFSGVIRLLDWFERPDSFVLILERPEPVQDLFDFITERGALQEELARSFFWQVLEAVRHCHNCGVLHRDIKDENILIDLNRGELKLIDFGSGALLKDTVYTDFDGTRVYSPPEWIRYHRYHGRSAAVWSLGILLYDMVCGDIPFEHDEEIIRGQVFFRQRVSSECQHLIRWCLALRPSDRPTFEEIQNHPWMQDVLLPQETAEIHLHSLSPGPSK
Chain of Serine/threonine-protein kinase Chk2 (Homo sapiens) (O96017 whole entry): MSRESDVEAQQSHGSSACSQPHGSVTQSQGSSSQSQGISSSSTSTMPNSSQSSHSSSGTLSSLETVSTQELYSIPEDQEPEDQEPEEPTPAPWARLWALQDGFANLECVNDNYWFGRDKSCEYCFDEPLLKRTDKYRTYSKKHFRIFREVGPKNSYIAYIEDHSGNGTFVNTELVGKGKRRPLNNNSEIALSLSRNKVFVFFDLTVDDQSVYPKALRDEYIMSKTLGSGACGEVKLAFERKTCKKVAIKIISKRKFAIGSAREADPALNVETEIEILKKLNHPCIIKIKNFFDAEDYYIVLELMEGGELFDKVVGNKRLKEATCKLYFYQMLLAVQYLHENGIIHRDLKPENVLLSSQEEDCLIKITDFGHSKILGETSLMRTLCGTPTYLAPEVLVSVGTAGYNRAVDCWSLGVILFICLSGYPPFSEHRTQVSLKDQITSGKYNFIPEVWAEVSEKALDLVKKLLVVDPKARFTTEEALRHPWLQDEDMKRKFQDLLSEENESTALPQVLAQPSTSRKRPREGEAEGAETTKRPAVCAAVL
Chain of 5'-AMP-activated protein kinase subunit beta-1 (Homo sapiens) (Q9Y478 whole entry): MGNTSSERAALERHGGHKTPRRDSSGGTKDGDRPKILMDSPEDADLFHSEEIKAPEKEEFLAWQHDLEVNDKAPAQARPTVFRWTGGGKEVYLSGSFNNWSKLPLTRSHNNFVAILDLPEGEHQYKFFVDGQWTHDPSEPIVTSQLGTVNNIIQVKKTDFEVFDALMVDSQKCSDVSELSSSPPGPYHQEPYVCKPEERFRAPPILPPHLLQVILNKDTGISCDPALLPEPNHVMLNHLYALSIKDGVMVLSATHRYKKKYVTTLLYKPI
Chain of Serine/threonine-protein kinase pim-2 (Homo sapiens) (Q9P1W9 whole entry, looked up): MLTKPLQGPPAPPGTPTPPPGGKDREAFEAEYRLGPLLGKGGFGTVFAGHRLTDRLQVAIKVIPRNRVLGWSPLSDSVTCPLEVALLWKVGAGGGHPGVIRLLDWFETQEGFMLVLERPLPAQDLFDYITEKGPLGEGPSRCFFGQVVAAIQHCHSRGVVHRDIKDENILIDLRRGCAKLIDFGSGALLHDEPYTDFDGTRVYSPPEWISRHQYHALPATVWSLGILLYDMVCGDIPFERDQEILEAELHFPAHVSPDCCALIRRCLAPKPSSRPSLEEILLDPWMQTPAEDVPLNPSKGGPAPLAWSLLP
Chain of Glycogen synthase kinase-3 beta (Homo sapiens) (P49841 whole entry, looked up): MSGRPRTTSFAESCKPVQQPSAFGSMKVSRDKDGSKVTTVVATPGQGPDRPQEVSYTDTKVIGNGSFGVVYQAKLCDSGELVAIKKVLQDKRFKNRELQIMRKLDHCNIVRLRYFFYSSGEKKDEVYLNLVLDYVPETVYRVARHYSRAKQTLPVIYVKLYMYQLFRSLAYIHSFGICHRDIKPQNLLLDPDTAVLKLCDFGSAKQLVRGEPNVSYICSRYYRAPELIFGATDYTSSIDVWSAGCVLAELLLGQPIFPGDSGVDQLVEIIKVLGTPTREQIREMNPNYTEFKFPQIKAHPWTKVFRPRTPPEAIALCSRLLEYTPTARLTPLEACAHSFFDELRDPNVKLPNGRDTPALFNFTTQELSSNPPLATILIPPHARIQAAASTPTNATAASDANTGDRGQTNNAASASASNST

SMILES: N=C(N)NCCC[C@@H](NC(=O)[C@@H](CCCNC(=N)N)NC(=O)[C@@H](CCCNC(=N)N)NC(=O)[C@@H](CCCNC(=N)N)NC(=O)[C@@H](CCCNC(=N)N)NC(=O)[C@@H](CCCNC(=N)N)NC(=O)CCCCCNC(=O)[C@@H](CCCCN)NC(=O)CCCCCNC(=O)[C@H]1O[C@@H](n2cnc3c(N)ncnc32)[C@H](O)[C@@H]1O)C(N)=O ({Adenosine(5'-uronoyl)-Ahx}-[dK][Ahx][dR][dR][dR][dR][dR][dR]-NH2)
- pIC50 [1]: 8.27
- pIC50 [2]: 7.84
- inhibition [3]: 51%
- inhibition [4]: 51%
- inhibition [5]: 51%
- inhibition [6]: 10%
- inhibition [7]: 35%
- inhibition [8]: 5%
- inhibition [9]: 16%
- inhibition [10]: 0%
- inhibition [11]: 88%
- inhibition [12]: 62%
- inhibition [13]: 22%
- inhibition [14]: 16%
- inhibition [15]: 16%
- inhibition [16]: 84%
- inhibition [17]: 96%
- inhibition [18]: 74%
- inhibition [19]: 96%
- inhibition [20]: 79%
- inhibition [21]: 89%
- inhibition [22]: 62%
- inhibition [23]: 94%
- inhibition [24]: 97%
- inhibition [25]: 94%
- inhibition [26]: 97%
- inhibition [27]: 106%
- inhibition [28]: 107%
- inhibition [29]: 106%
- inhibition [30]: 34%
- inhibition [31]: 53%
- inhibition [32]: 37%
- inhibition [33]: 58%
- inhibition [34]: 16%
- inhibition [35]: 105%
- inhibition [36]: 99%
- inhibition [37]: 89%
- inhibition [38]: 76%
- inhibition [39]: 28%
- inhibition [40]: 104%
- inhibition [41]: 104%
- inhibition [42]: 104%
